PubChem BioAssay AID652202 (Vanderbilt Specialized Chemistry Center, 2013)
Activity calls are given as the source filed them. No rule for the calls is given here.

Target: Metabotropic glutamate receptor 3 (Rattus norvegicus) (UniProt P31422)
Assay: mGlu3 modulation of glutamate calcium response, selectivity assay for mGlu5 silent allosteric modulator project, cell-based, rat, TRex293, Galpha15, Fluo4 calcium (AID 652202)
Details: TRex293 rmGlu3+Galpha15, Fluo4 calcium mobilization
Procedure, shortened: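 Material: TRex293 cells with rat mGlu3 and Galpha15; reagent: glutamate, 10 nM–1 mM; dosing: compound at 10 µM, 1% DMSO; incubation: Fluo4-AM loading 60 min at 37 °C, glutamate added at 80 s; detection: calcium mobilization via Fluo4-AM fluorescence, dye at 1 µM; read-out basis: modulation of glutamate concentration-response by compound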

Metabotropic glutamate receptor 3 (Rattus norvegicus), sequence (P31422 whole entry, looked up): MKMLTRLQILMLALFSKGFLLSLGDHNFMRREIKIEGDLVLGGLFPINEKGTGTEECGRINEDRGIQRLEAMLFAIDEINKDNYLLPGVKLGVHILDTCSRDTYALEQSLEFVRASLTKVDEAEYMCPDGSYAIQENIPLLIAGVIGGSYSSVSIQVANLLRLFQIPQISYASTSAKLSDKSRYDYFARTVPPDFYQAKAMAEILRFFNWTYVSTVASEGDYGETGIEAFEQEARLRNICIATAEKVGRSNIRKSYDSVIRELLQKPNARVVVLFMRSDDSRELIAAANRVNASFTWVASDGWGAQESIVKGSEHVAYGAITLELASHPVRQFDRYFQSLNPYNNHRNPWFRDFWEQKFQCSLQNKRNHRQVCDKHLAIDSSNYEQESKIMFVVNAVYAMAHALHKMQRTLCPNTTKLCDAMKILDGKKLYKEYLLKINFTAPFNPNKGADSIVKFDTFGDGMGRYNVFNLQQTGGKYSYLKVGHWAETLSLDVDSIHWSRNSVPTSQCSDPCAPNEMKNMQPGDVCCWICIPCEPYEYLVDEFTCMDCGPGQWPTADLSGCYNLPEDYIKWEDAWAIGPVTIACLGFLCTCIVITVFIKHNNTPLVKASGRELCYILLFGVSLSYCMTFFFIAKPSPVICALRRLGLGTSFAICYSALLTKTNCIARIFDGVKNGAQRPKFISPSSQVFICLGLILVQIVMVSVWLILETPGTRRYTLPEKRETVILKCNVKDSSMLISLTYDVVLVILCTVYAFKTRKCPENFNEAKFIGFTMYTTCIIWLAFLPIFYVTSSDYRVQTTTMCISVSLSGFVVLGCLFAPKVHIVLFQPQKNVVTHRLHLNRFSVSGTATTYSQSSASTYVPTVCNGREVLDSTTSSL

O=C(c1ccc(C#Cc2cccc(F)c2)cn1)N1CC2CC2C1 (stereo unspecified)
glutamate EC50 in presence of 10 uM compound: inactive
